Screens: PubChem BioAssay, several laboratories
In the library only some 5.5% were active in any assay of this set; here they are far more common.
STAT1 activator – STAT1 signaling activators, primary screen, cell-based, HTS, luciferase reporter | NIH 3T3 STAT1-luciferase reporter, IFN-gamma, luminescence; 100% = IFN-gamma alone, no compound | hit rate 2.6% among 200,000 | activation (% of control), % at 5.5 µM | AID 932, 2007;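 active means activation above the screen-wide mean activation plus 3 SD, cut at about 130% in these data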;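 further: raw ratio to IFN-gamma control signal so 100% means no change and 0% no light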
STAT3 activator – IL-6 driven STAT3 reporter potentiators, primary screen, U3A cells, luciferase, luminescence, MLSCN library; IL-6 STAT3-luciferase reporter; 100% = signal with IL-6 EC80 alone; activation (% of control), % at 5.6 µM; hit rate 0.91% among 190,000; AID 871, 2007;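 active means activation above the screen-wide mean of compound activation plus 3 SD, cut at about 130% in these data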;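 further: 0% = background luminescence of wells with medium and substrate only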
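Detection: reporter luminescence signal / Assay system: STAT1-lacking human U3A cells, STAT3 luciferase reporter / Incubation: compound pre-incubation 1 h before IL-6, then 6 h stimulation at 37 °C / Control set: IL-6-only high control / Read-out: % activation relative to IL-6 control / Probe or stimulus: Interleukin-6, 33 ng/mL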
HSV replic up – enhancers of HSV replication in host cells, fold increase, host cell viability. HSV replication augmentation in cells. maximum fold increase. hit rate 0.005% among 220,000. AID 1956, 2009; in the data active means maximum fold increase above about 1.5; inconclusive means no clear call, values can overlap the other calls; tested in PC3 cells
STAT1 inh-1 – STAT1 signaling inhibitors, primary screen, cell-based, HTS, luciferase reporter. hit rate 0.35% among 200,000. inhibition, % at 5.5 µM. NIH 3T3 STAT1-luciferase reporter, IFN-gamma, luminescence;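 active means inhibition above a set limit, the mean inhibition across all tested compounds plus 3 SD, cut at about 34% in these data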;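 further: 0% = IFN-gamma with DMSO and 100% = IFN-gamma with 300 µM nifuroxazide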
Cl transport mod – KCC2 cotransporter modulators, thallium flux, primary screen, cell-based, HEK293 KCC2, FluoZin-2 fluorescence, MLSMR; AID 1456, 2008; hit rate 2.2% among 190,000; KCC2 cells, thallium flux FluoZin-2 fluorescence; B-score of Tl+ flux slope (higher = more flux/activation; lower = inhibition) at 10 µM;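 active means thallium flux slope and its plate-corrected score both differing from the plate sample mean at a set confidence after two filtering rounds, in either direction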;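 further: slope of fluorescence scaled to starting intensity during 10 to 20 s after thallium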
STAT3 blocker – IL-6 driven STAT3 reporter inhibitors, primary screen, U3A cells, luciferase, luminescence, MLSCN library; IL-6 STAT3-luciferase reporter; host cell line lacks STAT1; inhibition, % at 5.5 µM; hit rate 0.89% among 190,000; AID 862, 2007;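 active means inhibition above the mean inhibition across all screened compounds plus 3 SD, cut at about 44% in these data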;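 further: 0% = DMSO only wells and 100% = 100 µM nifuroxazide control wells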
STAT1 inh-2 – STAT1 signaling inhibitors, confirmation, cell-based, HTS, luciferase reporter; NIH 3T3 STAT1-luciferase reporter, IFN-gamma, luminescence; inhibition, % at 5.5 µM; shares compounds with STAT1 inh-1; hit rate 55% among 200; AID 1263, 2008;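 active means triplicate mean inhibition exceeding the hit cutoff computed for the primary STAT1 screen, cut at about 35% in these data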;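 further: 0% = DMSO with IFN-gamma and 100% = 300 µM nifuroxazide with IFN-gamma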
NFkB inh – NF-kB reporter inhibitors, TNF-alpha stimulated, counter-screen for STAT1 inhibitor project, cell-based, HEK293T, luciferase luminescence. shares compounds with STAT1 inh-1. TNF-alpha induced. inhibition, % at 5.7 µM. hit rate 30% among 200;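 active means inhibition above the mean of solvent-only control wells plus 3 SD of those wells, cut at about 15% in these data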;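 further: 0% = DMSO with TNF-alpha and 100% = MG-132 control with TNF-alpha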
STAT3 inh STAT1c – STAT3 reporter inhibition by STAT1 hits, counter-screen for STAT1 inhibitor project, U3A cells, luciferase, luminescence, triplicate. shares compounds with STAT1 inh-1. IL-6 STAT3 luciferase reporter; cells lacking STAT1. inhibition, % at 5.7 µM. hit rate 20% among 200;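 active means inhibition above the mean of solvent-only control wells plus 3 SD, set per campaign, cut at about 25% in these data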;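 further: 0% = IL-6 plus DMSO and 100% = IL-6 plus nifuroxazide control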
Starred values were filed as active, the others as inactive; i = inactive; u = inconclusive; x = no result shown.

SMILES	STAT1 activator	STAT3 activator	HSV replic up	STAT1 inh-1	Cl transport mod	STAT3 blocker	STAT1 inh-2	NFkB inh	STAT3 inh STAT1c
CC(C)CNC(=O)COC(=O)c1c2c(nc3ccccc13)/C(=C/c1cccs1)CC2	65	92	i	38*	0.23	5	21	-14	10
CCN1CCN(CCNC(=O)C2CCCN(Cc3nc(-c4cccc(Cl)c4)oc3C)C2)CC1 (stereo unspecified)	98	99	i	2	x	10	x	x	x
Cc1ccc(NC(=O)CCn2c(=O)oc3ccccc32)cc1	92	96	i	9	x	10	x	x	x
CC(C)(C)C(=O)Nc1ccc(-c2nc3ccccc3c(=O)o2)cc1	61	81	i	41*	0.94	26	-13	11	2
O=C(Cc1cccs1)NNC(=S)NC(=O)c1ccccc1	94	95	i	6	3.3	4	x	x	x
CCOC(=O)/C(=C/C=C1\Sc2cc(C)c(C)cc2N1CC)C(C)=O	62	85	u	40*	i	22	40*	-1	27*
Cc1cccc(N2CC(O)(c3cccs3)[N+]3=C2CCCC3)c1C (stereo unspecified)	62	100	i	39*	-0.14	4	31	-6	0
O=[N+]([O-])c1ccc(N=Cc2ccc(Br)c([N+](=O)[O-])c2)cc1	95	101	i	7	-1.9	-4	x	x	x
CCOC(=O)N1CCN(C(=O)c2ccc3c(=O)n(-c4cc(OC)ccc4OC)c(=S)[nH]c3c2)CC1	55	98	i	48*	0.2	7	19	-6	-3
CCOC(=O)c1c(C)sc2c1N(C(=O)CCl)c1cc(Cl)ccc1S2	67	83	i	36*	-0.74	23	40*	30*	15
COc1ccc(C(=O)/C(C#N)=N/Nc2cccc([N+](=O)[O-])c2)cc1	59	82	i	44*	-5*	24	21	6	2
O=C(Nc1ccc(F)cc1F)c1csc(-c2ccncc2)n1	112	91	i	-17	-0.6	15	x	x	x
Cc1cc(NC(=O)COC(=O)c2cccc(OCc3ccccc3)c2)no1	105	111	i	-6	1	-10	x	x	x
N#CCCN(Cc1cccnc1)C(=S)NC(=O)c1ccc(S(=O)(=O)N2CCCC2)cc1	104	107	x	-4	0.29	1	x	x	x
Cc1ccc(NC(=O)c2onc(C)c2Cl)cc1	126	129	i	-29	x	-24	x	x	x
CCCc1cc(C(=O)OC)c(NC(=O)c2cc(C)on2)s1	102	98	i	-5	-0.37	6	x	x	x
O=C(O)c1cc(/C=C/c2ccc(N3CCOCC3)cc2)nc2ccccc12	64	65	i	39*	0.61	43	-5	38*	-13
COc1ccccc1-c1cc(C(F)(F)F)nc(S(C)(=O)=O)n1	63	90	x	40*	0.74	10	44*	-8	-33
Cc1cc(C(=O)COC(=O)c2ccc(Br)o2)c(C)n1Cc1ccco1	115	112	i	-18	0.41	-5	x	x	x
Cc1cc(C(=O)COC(=O)CNC(=O)c2ccccc2)c(C)n1CC1CCCO1 (stereo unspecified)	65	79	i	37*	0.62	28	-49	-3	-15
COc1ccc(CCNC(=O)Cn2c(=O)n(-c3ccc(F)cc3)c(=O)c3sccc32)cc1OC	52	88	i	50*	-2	17	35*	4	6
O=C(Nc1ccccc1)N1CCN(c2nc3ccccc3s2)CC1	100	69	i	0	0.12	40	x	x	x
CC1CCc2sc(C(=O)NCc3ccc(F)cc3)cc2C1 (stereo unspecified)	103	92	i	-3	-0.88	7	x	x	x
CCOC(=O)N1CCN(C(=O)c2ccc(Cn3c(=S)[nH]c4cc(OCC)c(OCC)cc4c3=O)cc2)CC1	58	89	i	45*	-2.8	22	61*	30*	19
CC(C)(C)NC(=O)COC(=O)c1ccc(Cl)cc1O	95	105	i	5	-0.96	3	x	x	x
SMILES	STAT1 activator	STAT3 activator	HSV replic up	STAT1 inh-1	Cl transport mod	STAT3 blocker	STAT1 inh-2	NFkB inh	STAT3 inh STAT1c
O=C(COC(=O)c1ccccc1O)Nc1cccnc1Cl	101	99	i	-1	1.9	4	x	x	x
COc1ccc2c(c1OC)C(=O)N1c3ccccc3C(=O)N(c3ccccc3F)C21 (stereo unspecified)	55	85	i	48*	0.074	23	41*	-12	30*
CCOC(=O)c1ccc(CC(=O)c2ccc(O)cc2O)o1	53	82	i	51*	-1	25	46*	32*	-35
COc1ccc(-c2cc(C(F)(F)F)nc(S(=O)(=O)CCCC(=O)Nc3cc(C)on3)n2)cc1OC	52	100	i	51*	-0.34	8	46*	5	-63
COc1ccc(NC(=O)c2ccc(-c3ccccc3)cc2)cc1S(=O)(=O)N1CCOCC1	65	75	i	38*	1.9	31	47*	29*	15
CCn1c(SCC(=O)N2CCCCC2C)nnc1-c1ccc(S(=O)(=O)N2CCN(C)CC2)cc1 (stereo unspecified)	101	101	i	-1	0.076	4	x	x	x
NCCCCc1cn(CC(=O)N2CCNCC2)nn1	109	x	i	-8	0.047	x	x	x	x
CCC(=O)NC(=S)Nc1ccc(NC(=S)NC(=O)c2ccccc2)cc1	22	91	i	83*	-0.69	16	53*	38*	11
C=CCOC(=O)C1=C[C@@H](c2cn(C(C)=O)c3ccccc23)C[C@@H](OCCCCO)O1	70	x	i	34	-2.1	x	11	-5	-68
N/C(=N\OC(=O)c1cccc([N+](=O)[O-])c1)c1cccnc1	122	100	i	-25	0.46	2	x	x	x
